Key:
Salmonella typhimurium = experiment: Antibacterial activity against Salmonella enterica ATCC 14028 assessed as bacterial growth inhibition by CLSI protocol based serial microdilution method; assay type: functional, Salmonella enterica subsp. enterica serovar Typhimurium
Influenza A virus = experiment: Antiviral activity against Influenza A virus (A/Puerto Rico/8/34 (H1N1) infected in MDCK cells assessed as decrease in viral titer preincubated for 1 hr followed by viral infection and cultivated for 48 hrs followed by supernatant transferred to chicken erythrocyte for 1 hr followed by measuring ability to cause positive hemagglutination; assay type: functional, organism-based; conditions: A/Puerto Rico/8/1934(H1N1)
Outline: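 MDCK monolayers in MEM were pre-incubated with compound for 1 h at 37 °C, then infected with 10-fold virus dilutions (10⁻¹–10⁻⁶) and held 48 h at 37 °C, 5% CO₂. Supernatant was mixed with an equal volume of 1% chicken erythrocytes, 60 min at room temperature. Titre was taken from the highest dilution giving full agglutination (log₁₀ EID₅₀). Triplicate per concentration.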

Staphylococcus aureus [1] = experiment: Antibacterial activity against methicillin-resistant Staphylococcus aureus CEMTC 1732 assessed as concentration required to inhibit visible growth by CLSI protocol based serial microdilution method; assay type: functional
Pseudomonas aeruginosa [2] = experiment: Bactericidal activity against Pseudomonas aeruginosa ATCC 9027 assessed as reduction in colony forming unit at 10 ug/ml measured at 4 hrs by time kill assay relative to control; assay type: functional; parameters: scale not given: the % may be the effect or the level left; conditions: dose 10 µg/ml
Outline: (§1)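 Overnight Pseudomonas aeruginosa culture adjusted in Mueller–Hinton broth to about 2.5 × 10⁵ CFU/mL. Compound added at 2.5, 5 or 10 µg/mL, then incubated at 37 °C with shaking (580 rpm) for 22 h. Viable colonies counted on plates at 2, 4, 6, 8 and 22 h. Quantification limit 100 CFU/mL; triplicate.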

Pseudomonas aeruginosa [3] = experiment: Bactericidal activity against Pseudomonas aeruginosa ATCC 9027 assessed as colony forming unit at 10 ug/ml measured at 6 hrs by time kill assay (reference value: 10^8 CFU/ml); assay type: functional; conditions: dose 10 µg/ml; outline: as §1
Citrobacter freundii = experiment: Antibacterial activity against Citrobacter freundii ATCC 8090 assessed as bacterial growth inhibition by CLSI protocol based serial microdilution method; assay type: functional
Pseudomonas aeruginosa [4] = experiment: Bactericidal activity against Pseudomonas aeruginosa ATCC 9027 assessed as reduction in colony forming unit at 2.5 ug/ml measured at 2 hrs by time kill assay relative to control; assay type: functional; parameters: scale not given: the % may be the effect or the level left; conditions: dose 2.5 µg/ml; outline: as §1
Pseudomonas aeruginosa [5] = experiment: Bactericidal activity against Pseudomonas aeruginosa ATCC 9027 assessed as colony forming unit at 2.5 ug/ml measured at 22 hrs by time kill assay (reference value: 1.7 x 10^9 CFU/ml); assay type: functional; conditions: dose 2.5 µg/ml; outline: as §1
Staphylococcus aureus [6] = experiment: Antibacterial activity against methicillin-resistant Staphylococcus aureus CEMTC 1695 assessed as bacterial growth inhibition by CLSI protocol based serial microdilution method; assay type: functional
Staphylococcus aureus [7] = experiment: Bactericidal activity against […] Staphylococcus aureus ATCC 25923 assessed as colony forming unit at 2.5 ug/ml measured at 2 hrs by time kill assay (reference value: 10^6 CFU/ml); assay type: functional; conditions: dose 2.5 µg/ml
Outline: (§2)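 S. aureus overnight culture was adjusted in MHB to ~8 × 10⁵ CFU/mL. Compound was added and the mixture incubated at 37 °C with shaking (580 rpm) for 22 h. Aliquots were plated for colony counts at 2, 4, 6, 8 and 22 h, with a quantification limit of 100 CFU/mL. Runs were done in triplicate.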

Staphylococcus aureus [8] = experiment: Antibacterial activity against […] Staphylococcus aureus ATCC 25923 assessed as bacterial growth inhibition by CLSI protocol based serial microdilution method; assay type: functional
Staphylococcus aureus [9] = experiment: Bactericidal activity against […] Staphylococcus aureus ATCC 25923 assessed as colony forming unit at 1.25 ug/ml measured at 22 hrs by time kill assay (reference value: 2.9 x 10^9 CFU/ml); assay type: functional; conditions: dose 1.25 µg/ml; outline: as §2
Pseudomonas aeruginosa [10] = experiment: Bactericidal activity against Pseudomonas aeruginosa ATCC 9027 assessed as reduction in colony forming unit at 5 ug/ml measured at 4 hrs by time kill assay relative to control; assay type: functional; parameters: scale not given: the % may be the effect or the level left; conditions: dose 5 µg/ml; outline: as §1
Staphylococcus aureus [11] = experiment: Bactericidal activity against […] Staphylococcus aureus ATCC 25923 assessed as colony forming unit at 2.5 ug/ml measured at 8 hrs by time kill assay (reference value: 2.7 x 10^8 CFU/ml); assay type: functional; conditions: dose 2.5 µg/ml; outline: as §2
Pseudomonas aeruginosa [12] = experiment: Bactericidal activity against Pseudomonas aeruginosa ATCC 9027 assessed as reduction in colony forming unit at 10 ug/ml measured at 8 hrs by time kill assay relative to control; assay type: functional; parameters: scale not given: the % may be the effect or the level left; conditions: dose 10 µg/ml; outline: as §1
Pseudomonas aeruginosa [13] = experiment: Bactericidal activity against Pseudomonas aeruginosa ATCC 9027 assessed as reduction in colony forming unit at 2.5 ug/ml measured at 22 hrs by time kill assay relative to control; assay type: functional; parameters: scale not given: the % may be the effect or the level left; conditions: dose 2.5 µg/ml; outline: as §1
Staphylococcus aureus [14] = experiment: Antibacterial activity against methicillin-resistant Staphylococcus aureus CEMTC 1850 assessed as bacterial growth inhibition by CLSI protocol based serial microdilution method; assay type: functional
Pseudomonas aeruginosa [15] = experiment: Bactericidal activity against Pseudomonas aeruginosa ATCC 9027 assessed as colony forming unit at 5 ug/ml measured at 22 hrs by time kill assay (reference value: 1.7 x 10^9 CFU/ml); assay type: functional; conditions: dose 5 µg/ml; outline: as §1
Staphylococcus aureus [16] = experiment: Antibacterial activity against methicillin-resistant Staphylococcus aureus CEMTC 1732 assessed as bacterial growth inhibition by CLSI protocol based serial microdilution method; assay type: functional
Staphylococcus aureus [17] = experiment: Antibacterial activity against methicillin-resistant Staphylococcus aureus CEMTC 1733 assessed as concentration required to inhibit visible growth by CLSI protocol based serial microdilution method; assay type: functional
Pseudomonas aeruginosa [18] = experiment: Bactericidal activity against Pseudomonas aeruginosa ATCC 9027 assessed as reduction in colony forming unit at 5 ug/ml measured at 8 hrs by time kill assay relative to control; assay type: functional; parameters: scale not given: the % may be the effect or the level left; conditions: dose 5 µg/ml; outline: as §1
Candida albicans = experiment: Antifungal activity against Candida albicans CEMTC 34 assessed as concentration required to inhibit visible growth by CLSI protocol based serial microdilution method; assay type: functional
Outline: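 Candida albicans grown in Sabouraud dextrose broth with two-fold serial compound dilutions from water stocks; final inoculum about 5 × 10⁵ CFU/mL. Incubated at 37 °C with orbital shaking (580 rpm). MIC is the lowest concentration preventing growth, by absorbance at 595 nm. MFC is the lowest concentration with no visible growth. Duplicates in two separate experiments.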

Staphylococcus aureus [19] = experiment: Antibacterial activity against methicillin-resistant Staphylococcus aureus CEMTC 707 assessed as bacterial growth inhibition by CLSI protocol based serial microdilution method; assay type: functional
Pseudomonas aeruginosa [20] = experiment: Bactericidal activity against Pseudomonas aeruginosa ATCC 9027 assessed as colony forming unit at 10 ug/ml measured at 4 hrs by time kill assay (reference value: 1.2 x 10^7 CFU/ml); assay type: functional; conditions: dose 10 µg/ml; outline: as §1
[21] = Selectivity index, ratio of CC50 for HEK293T cells assessed as reduction in cell viability measured after 24 hrs by MTT assay to MIC for Proteus vulgaris ATCC 6380 assessed as bacterial growth inhibition by CLSI protocol based serial microdilution method; assay type: toxicity; conditions: human, read-out: Selectivity Index
Staphylococcus aureus [22] = experiment: Bactericidal activity against […] Staphylococcus aureus ATCC 25923 assessed as colony forming unit at 5 ug/ml measured at 22 hrs by time kill assay (reference value: 2.9 x 10^9 CFU/ml); assay type: functional; conditions: dose 5 µg/ml; outline: as §2
Pseudomonas aeruginosa [23] = experiment: Bactericidal activity against Pseudomonas aeruginosa ATCC 9027 assessed as colony forming unit at 5 ug/ml measured at 4 hrs by time kill assay (reference value: 1.2 x 10^7 CFU/ml); assay type: functional; conditions: dose 5 µg/ml; outline: as §1
Pseudomonas aeruginosa [24] = experiment: Bactericidal activity against Pseudomonas aeruginosa ATCC 9027 assessed as reduction in colony forming unit at 5 ug/ml measured at 22 hrs by time kill assay relative to control; assay type: functional; parameters: scale not given: the % may be the effect or the level left; conditions: dose 5 µg/ml; outline: as §1

Compound	MIC (Salmonella typhimurium) [µg/mL]	EC50 (Influenza A virus) [µg/mL]	MBC (Staphylococcus aureus [1]) [µg/mL]	Activity (Pseudomonas aeruginosa [2])	Activity (Pseudomonas aeruginosa [3]) [CFU/ml]	MIC (Citrobacter freundii) [µg/mL]	Activity (Pseudomonas aeruginosa [4])	Activity (Pseudomonas aeruginosa [5]) [CFU/ml]	MIC (Staphylococcus aureus [6]) [µg/mL]	Activity (Staphylococcus aureus [7]) [CFU/ml]	MIC (Staphylococcus aureus [8]) [µg/mL]	Activity (Staphylococcus aureus [9]) [CFU/ml]	Activity (Pseudomonas aeruginosa [10])	Activity (Staphylococcus aureus [11]) [CFU/ml]	Activity (Pseudomonas aeruginosa [12])	Activity (Pseudomonas aeruginosa [13])	MIC (Staphylococcus aureus [14]) [µg/mL]	Activity (Pseudomonas aeruginosa [15]) [CFU/ml]	MIC (Staphylococcus aureus [16]) [µg/mL]	MBC (Staphylococcus aureus [17]) [µg/mL]	further results
CCCCCCCCCCCC[N+]12CC[N+](Cc3ccccc3C[N+]34CC[N+](CCCCCCCCCCCC)(CC3)CC4)(CC1)CC2	16	1	1	>=99.9%	<100	1.6	>=90%	100	1	1000	0.6	<100	>=99.9%	<100	>=99.9%	>=99.9%	0.5	<100	0.5	1	Activity (Pseudomonas aeruginosa [18]): >=99.9%; MFC (Candida albicans): 6.3 µg/mL; MIC (Staphylococcus aureus [19]): 0.5 µg/mL; Activity (Pseudomonas aeruginosa [20]): <100 CFU/ml; selectivity ratio at 24 h [21]: < 1; Activity (Staphylococcus aureus [22]): <100 CFU/ml; Activity (Pseudomonas aeruginosa [23]): <100 CFU/ml; Activity (Pseudomonas aeruginosa [24]): >=99.9%
CCCCCCCCCCCC[N+]12CC[N+](CCC[N+]34CC[N+](CCCCCCCCCCCC)(CC3)CC4)(CC1)CC2	1.6	1.9	1	>=99.9%	<100	1.6	>=99.9%	<100	1	330	0.3	<100	>=99.9%	<100	>=99.9%	>=99.9%	1	<100	0.5	1	Activity (Pseudomonas aeruginosa [18]): >=99.9%; MFC (Candida albicans): 6.3 µg/mL; MIC (Staphylococcus aureus [19]): 0.5 µg/mL; Activity (Pseudomonas aeruginosa [20]): <100 CFU/ml; selectivity ratio at 24 h [21]: < 1; Activity (Staphylococcus aureus [22]): <100 CFU/ml; Activity (Pseudomonas aeruginosa [23]): <100 CFU/ml; Activity (Pseudomonas aeruginosa [24]): >=99.9%

Reference: ChEMBL document CHEMBL4715780, “Biological evaluation of tetracationic compounds based on two 1,4-diazabicyclo[2.2.2]octane moieties connected by different linkers” (Bioorg Med Chem, 2016)
